According to ChEMBL document CHEMBL1141408, “Synthesis and antimalarial activity of new isotebuquine analogues” (J Med Chem, 2007):
≈ marks a conversion by molar mass, not a printed value. Calls of active or inactive are those of the source. The calls are words filed in the database; no cut-off is given here.

Experiments:
Plasmodium falciparum [1] = assay: Antimalarial activity against chloroquine-resistant Plasmodium falciparum W2; assay type: functional, organism-based
How it was run: (§1)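 Compound DMSO stocks were diluted 400-fold in RPMI 1640 with 25 mM Hepes, 32 mM NaHCO₃ and 10% Albumax I, then 2-fold serially over 11 concentrations. Parasites were exposed for 48 h at 37 °C under 5% O₂/5% CO₂/90% N₂, pulsed with [³H]-hypoxanthine for 18 h, and DNA was harvested onto glass filters for scintillation counting. IC50 was derived by nonlinear-regression logistic dose-response fitting.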

Plasmodium falciparum [2] = assay: Antimalarial activity against chloroquine-resistant Plasmodium falciparum TM91C235; assay type: functional, organism-based; how it was run: as §1
[3] = Toxicity against murine J774 macrophage cells; assay type: cell-based; settings: mouse
How it was run: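 Murine J774 monocyte-like macrophage subclone G8, maintained in DMEM with 10% fetal calf serum, 2 mM L-glutamine and 50 µg/mL gentamicin at 37 °C in 5% CO2/95% air. Cells seeded at 1 × 10⁴/well and left 24 h. Drug or solvent control, diluted in medium, then added for 72 h. Viability read by MTS tetrazolium/formazan conversion after 1–2 h at 37 °C.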

Plasmodium falciparum [4] = assay: Antimalarial activity against chloroquine-sensitive Plasmodium falciparum D6; assay type: functional, organism-based; how it was run: as §1

Structure (SMILES) | IC50 (Plasmodium falciparum [1]) | IC50 (Plasmodium falciparum [2]) | IC50 [3] | IC50 (Plasmodium falciparum [4]) | Activity (Plasmodium falciparum [2])
CC(C)(C)NCc1c(O)cc(Nc2ccnc3cc(Cl)ccc23)c(CNC(C)(C)C)c1-c1ccc(Cl)cc1 | 5.3 ng/mL (≈ 9.61 nM) | 2.5 ng/mL (≈ 4.53 nM) | 2800 ng/mL (≈ 5080 nM) | 2.8 ng/mL (≈ 5.08 nM) | –
Oc1cc(Nc2ccnc3cc(Cl)ccc23)cc(-c2ccc(C(F)(F)F)cc2)c1 | 300 ng/mL (≈ 723 nM) | 140 ng/mL (≈ 338 nM) | – | 15 ng/mL (≈ 36.2 nM) | –
CC(C)(C)NCc1c(O)cc(-c2ccc(C(F)(F)F)cc2)cc1Nc1ccnc2cc(Cl)ccc12 | 2.1 ng/mL (≈ 4.2 nM) | 1.8 ng/mL (≈ 3.6 nM) | 1700 ng/mL (≈ 3400 nM) | 1.8 ng/mL (≈ 3.6 nM) | –
Oc1cc(Nc2ccnc3cc(Cl)ccc23)cc(-c2ccc(Cl)cc2)c1 | 22.4 ng/mL (≈ 58.8 nM) | – | – | 8.8 ng/mL (≈ 23.1 nM) | inactive
CC(C)(C)NCc1c(O)cc(-c2ccc(Cl)cc2)cc1Nc1ccnc2cc(Cl)ccc12 | 1.6 ng/mL (≈ 3.43 nM) | 1.7 ng/mL (≈ 3.64 nM) | 1600 ng/mL (≈ 3430 nM) | 1.4 ng/mL (≈ 3 nM) | –
CC(C)(C)NCc1c(O)cc(Nc2ccnc3cc(Cl)ccc23)c(CNC(C)(C)C)c1-c1ccc(C(F)(F)F)cc1 | 3.6 ng/mL (≈ 6.15 nM) | 3 ng/mL (≈ 5.13 nM) | – | 1.8 ng/mL (≈ 3.08 nM) | –
CC(C)(C)NCc1c(Nc2cc[n+]([O-])c3cc(Cl)ccc23)cc(O)cc1-c1ccc(Cl)cc1 | 9.2 ng/mL (≈ 19.1 nM) | 8.8 ng/mL (≈ 18.2 nM) | – | 4.3 ng/mL (≈ 8.91 nM) | –
CC(C)(C)NCc1cc(Nc2ccnc3cc(Cl)ccc23)cc(-c2ccc(Cl)cc2)c1O [TEBUQUINE] | 0.04 ng/mL (≈ 0.0858 nM) | – | 1800 ng/mL (≈ 3860 nM) | 0.1 ng/mL (≈ 0.214 nM) | inactive
CC(C)(C)NCc1cc(Nc2cc[n+]([O-])c3cc(Cl)ccc23)cc(-c2ccc(Cl)cc2)c1O | 0.9 ng/mL (≈ 1.87 nM) | 2.3 ng/mL (≈ 4.77 nM) | 7200 ng/mL (≈ 14900 nM) | 1.5 ng/mL (≈ 3.11 nM) | –
CC(C)(C)NCc1c(O)cc(-c2ccc(C(F)(F)F)cc2)c(CNC(C)(C)C)c1Nc1ccnc2cc(Cl)ccc12 | 2.8 ng/mL (≈ 4.79 nM) | 2 ng/mL (≈ 3.42 nM) | 750 ng/mL (≈ 1280 nM) | 1.9 ng/mL (≈ 3.25 nM) | –
CC(C)(C)NCc1c(O)cc(-c2ccc(Cl)cc2)c(CNC(C)(C)C)c1Nc1cc[n+]([O-])c2cc(Cl)ccc12 | 9.1 ng/mL (≈ 16 nM) | 8.5 ng/mL (≈ 15 nM) | – | 4.1 ng/mL (≈ 7.22 nM) | –
CC(C)(C)NCc1c(O)cc(-c2ccc(Cl)cc2)c(CNC(C)(C)C)c1Nc1ccnc2cc(Cl)ccc12 | 2.6 ng/mL (≈ 4.71 nM) | 2.3 ng/mL (≈ 4.17 nM) | 3600 ng/mL (≈ 6530 nM) | 2.2 ng/mL (≈ 3.99 nM) | –
CC(C)(C)NCc1c(O)cc(Nc2ccnc3cc(Cl)ccc23)cc1-c1ccc(C(F)(F)F)cc1 | 14 ng/mL (≈ 28 nM) | 73 ng/mL (≈ 146 nM) | – | 1.2 ng/mL (≈ 2.4 nM) | –
CC(C)(C)NCc1c(Nc2ccnc3cc(Cl)ccc23)cc(O)cc1-c1ccc(Cl)cc1 | 0.4 ng/mL (≈ 0.858 nM) | 1.78 ng/mL (≈ 3.82 nM) | 6100 ng/mL (≈ 13100 nM) | 0.3 ng/mL (≈ 0.643 nM) | –
[O-][n+]1ccc(Nc2cc(O)cc(-c3ccc(Cl)cc3)c2)c2ccc(Cl)cc21 | > 1000 ng/mL | 580 ng/mL (≈ 1460 nM) | – | 397 ng/mL (≈ 999 nM) | –
CC(C)(C)NCc1c(Nc2ccnc3cc(Cl)ccc23)cc(O)cc1-c1ccc(C(F)(F)F)cc1 | 130 ng/mL (≈ 260 nM) | 63 ng/mL (≈ 126 nM) | 11600 ng/mL (≈ 23200 nM) | 7.1 ng/mL (≈ 14.2 nM) | –
